Results taken from publication PMC2585982 (Toxicology and applied pharmacology, 2008).
Like-named read-outs stand apart in the source and are kept apart here.

Legend:
P450s 1A1/2 = experiment: Liver microsomal P450 1A activity; type: in vivo, mice
P450s 2B9/10 [1] = experiment: Liver microsomal P450 2B activity; type: in vivo, mice
P450 3A11 [2] = experiment: Liver microsomal P450 3A activity; type: in vivo, mice; conditions: mouse, in vivo
[3] = test system: GST (cumene hydroperoxide); experiment: Liver GST activity, cumene hydroperoxide as substrate, after oral dosing of mice; type: in vivo; conditions: female SENCAR mice, even at the highest doses, data not shown
NQO = experiment: Liver cytosolic NQO activity; type: in vivo, mice; conditions: vs corn oil
GSTα = experiment: Western blot of liver cytosol, GSTα protein expression; type: in vivo; conditions: SENCAR mice, 35, 70, 150 mg/kg p.o., particularly at the highest doses
GSTπ = experiment: Western blot of liver cytosol, GSTπ protein expression; type: in vivo; conditions: SENCAR mice, 35, 70, 150 mg/kg p.o.
GSTμ = experiment: Western blot of liver cytosol, GSTμ protein expression; type: in vivo, mice
P450 1A1/1A2 [4] = conditions: mouse, in vivo
P450 2B10 [5] = conditions: mouse, in vivo
P450s 2B9/10 [6] = conditions: mouse, in vivo; cited from earlier work
P450 2B = conditions: cited from earlier work
[7] = target: mCAR-LBD fused to the Gal4 DNA binding domain (Mus musculus, UniProt O35627); experiment: CAR transfection assay, Gal4-mCAR LBD fusion reporter in HepG2 cells; type: cell-based, murine; conditions: HepG2, 4 μM androstanol; 250 nM TC or 0.1–100 μM isopimpinellin, 24 h
GSTp mRNA = experiment: Northern blot of liver RNA, GSTp mRNA in CAR; type: in vivo, mice; conditions: isopimpinellin 150 mg/kg p.o. 24 h; TC 3 mg/kg i.p. 6 h
GSTa1 mRNA = experiment: Northern blot of liver RNA, GSTa1 mRNA in CAR; type: in vivo, mice; conditions: isopimpinellin 150 mg/kg p.o. 24 h; TC 3 mg/kg i.p. 6 h
Cyp2b10 mRNA = experiment: Northern blot of liver RNA, Cyp2b10 mRNA in CAR; conditions: isopimpinellin 150 mg/kg p.o. 24 h, TC 3 mg/kg i.p. 6 h
Cyp3a11 mRNA = experiment: Northern blot of liver RNA, Cyp3a11 mRNA in CAR; conditions: isopimpinellin 150 mg/kg p.o. 24 h, TC 3 mg/kg i.p. 6 h
P450 2B10 [8] = experiment: Western blot of liver microsomes, P450 2B10 protein expression; conditions: C57BL/6 mice, 100 mg/kg p.o. 3 days
P450 3A11 [9] = experiment: Western blot of liver microsomes, P450 3A11 protein expression; conditions: C57BL/6 mice, 100 mg/kg p.o. 3 days
P450 1A1/1A2 [10] = experiment: Western blot of liver microsomes, P450 1A1/1A2 protein expression; conditions: C57BL/6 mice, 100 mg/kg p.o. 3 days
PXR [11] = target: T1, PXR (Mus musculus, UniProt O54915); experiment: GAL-PXR reporter assay; type: cell-based; conditions: CV-1 cells, 18–24 h
T1 sequence (O54915 143-430 limits assumed): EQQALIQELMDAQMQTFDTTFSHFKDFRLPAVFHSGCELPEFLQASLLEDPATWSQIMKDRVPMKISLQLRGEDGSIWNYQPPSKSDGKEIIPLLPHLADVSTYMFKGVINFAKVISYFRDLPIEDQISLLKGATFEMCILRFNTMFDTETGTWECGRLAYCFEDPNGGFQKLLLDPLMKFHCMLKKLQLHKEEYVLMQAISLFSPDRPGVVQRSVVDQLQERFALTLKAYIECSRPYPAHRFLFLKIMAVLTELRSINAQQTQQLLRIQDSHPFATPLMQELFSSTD

PXR [12] = target: T2, PXR (Mus musculus, UniProt O54915); experiment: PXR-DR3 reporter assay; type: cell-based; conditions: CV-1 cells, full length PXR
T2 sequence (O54915 1-431): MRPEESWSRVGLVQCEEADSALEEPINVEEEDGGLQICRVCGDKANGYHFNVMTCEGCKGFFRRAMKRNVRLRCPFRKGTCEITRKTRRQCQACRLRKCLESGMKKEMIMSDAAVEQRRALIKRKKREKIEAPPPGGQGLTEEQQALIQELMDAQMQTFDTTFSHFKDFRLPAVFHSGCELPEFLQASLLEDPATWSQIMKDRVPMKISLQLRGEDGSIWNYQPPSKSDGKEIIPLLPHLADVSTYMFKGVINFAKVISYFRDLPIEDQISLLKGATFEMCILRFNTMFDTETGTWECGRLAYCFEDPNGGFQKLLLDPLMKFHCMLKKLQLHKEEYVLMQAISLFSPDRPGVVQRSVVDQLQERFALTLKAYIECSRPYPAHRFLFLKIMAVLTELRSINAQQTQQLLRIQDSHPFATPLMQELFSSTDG
T2 sequence (P19793 1-462 partner): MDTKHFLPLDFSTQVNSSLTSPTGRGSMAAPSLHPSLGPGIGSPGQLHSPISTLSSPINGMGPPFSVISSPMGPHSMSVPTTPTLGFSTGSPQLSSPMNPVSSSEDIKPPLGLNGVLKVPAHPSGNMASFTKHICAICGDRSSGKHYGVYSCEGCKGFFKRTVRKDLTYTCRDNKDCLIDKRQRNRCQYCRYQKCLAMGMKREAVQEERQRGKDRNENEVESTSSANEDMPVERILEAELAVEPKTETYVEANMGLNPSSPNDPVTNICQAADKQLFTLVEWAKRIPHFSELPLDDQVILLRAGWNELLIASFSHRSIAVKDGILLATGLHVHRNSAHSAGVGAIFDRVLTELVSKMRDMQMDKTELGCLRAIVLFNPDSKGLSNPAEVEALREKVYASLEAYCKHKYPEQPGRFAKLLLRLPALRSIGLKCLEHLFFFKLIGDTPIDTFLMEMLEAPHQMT

PXR LBD and SRC-1 RID = PXR LBD and SRC-1 RID (Mus musculus, UniProt O54915); experiment: Mammalian two-hybrid assay, Gal-SRC-1 RID + VP-L-PXR in CV-1 cells; type: cell-based; conditions: isopimpinellin 50 μM; PCN 10 μM; Figure 7A
Procedure, shortened: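 Mammalian two-hybrid in CV-1 cells co-transfected with Gal-SRC-1 RID and/or VP-L-PXR, plus MH100-tk-luc reporter and CMX-β-gal. Cells were exposed to compound or solvent control in medium for 18–24 h. Interaction was taken as luciferase activity normalised to β-gal activity; mean ± SD.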

P450 = experiment: Liver microsomal P450 content after oral dosing of mice; type: in vivo; conditions: C57BL/6 mice, 100 mg/kg p.o. 3 days, vs corn oil
[13] = C57BL/6 mice, 100 mg/kg p.o. 3 days, vs corn oil
[14] = C57BL/6 mice, 100 mg/kg p.o. 3 days

PXR LBD and SRC-1 RID, sequence (Q15788 570-780 partner limits assumed, one chain of several): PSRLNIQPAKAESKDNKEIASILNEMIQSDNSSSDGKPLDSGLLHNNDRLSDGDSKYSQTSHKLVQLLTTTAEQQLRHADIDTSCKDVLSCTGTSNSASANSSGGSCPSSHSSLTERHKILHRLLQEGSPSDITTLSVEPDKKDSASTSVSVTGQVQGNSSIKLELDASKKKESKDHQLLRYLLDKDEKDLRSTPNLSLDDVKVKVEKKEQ
mCAR-LBD fused to the Gal4 DNA binding domain, sequence (O35627 119-358 limits assumed): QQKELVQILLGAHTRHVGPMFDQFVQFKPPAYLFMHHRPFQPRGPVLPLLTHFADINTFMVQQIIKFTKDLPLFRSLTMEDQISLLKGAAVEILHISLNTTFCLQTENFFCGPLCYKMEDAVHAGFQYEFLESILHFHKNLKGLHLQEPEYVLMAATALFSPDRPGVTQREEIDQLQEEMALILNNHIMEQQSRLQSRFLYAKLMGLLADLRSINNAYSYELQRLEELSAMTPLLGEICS

## CC(C)=CCOc1c2occc2cc2ccc(=O)oc12 [imperatorin]
P450s 1A1/2; mouse, in vivo
  P450 1 activity, liver microsomes, dose-response study: significant increases
P450s 2B9/10 [1]; mouse, in vivo
  Increase in P450 2B9/10 enzyme activity, dose-response study: ~ 100 fold
  P450 2B activity, liver microsomes, dose-response study: significant increases
P450 3A11 [2]
  P450 3A activity, liver microsomes, dose-response study: increased
[3]
  GST activity using cumene hydroperoxide as a substrate: no differences
NQO; female SENCAR mice, 35, 70, 150 mg/kg p.o. 4 days
  Liver cytosolic NQO activity, dose-response study: increased at all doses
GSTα
  Hepatic expression of GST α protein, dose-response study: greatly increased
GSTπ
  Hepatic expression of GST π protein, dose-response study: modest increase
GSTμ; SENCAR mice, 35, 70, 150 mg/kg p.o.
  Hepatic expression of GST μ protein, dose-response study: no increase
P450 1A1/1A2 [4]
  P450 1A1/1A2 protein levels, dose-response study: elevated
P450 2B10 [5]
  Increase in P450 2B9/10 protein expression (optical density), dose-response study: 1.5–2 fold
  P450 2B10 protein levels, dose-response study: significantly elevated
P450s 2B9/10 [6]
  Hepatic P450 2B9/10 activity at 1 h after the final dose: no elevation
  Increase in hepatic P450 2B9/10 activity at 24 h after the final dose: 100 fold
P450 2B
  Potency at blocking P450 2B activity relative to isopimpinellin: 10–100 times

## Clc1cnc(Oc2ccc(Oc3ncc(Cl)cc3Cl)cc2)c(Cl)c1 [TC, 1,4-bis[2-(3,5-dichloropyridyloxy)]benzene, reference compound]
[7]
  Effect on the inhibitory effect of androstanol on Gal4 reporter expression (mCAR-LBD): counteracted
GSTp mRNA
  Increase in hepatic GSTp mRNA, CAR(−/−) mice: no increase
  Increase in hepatic GSTp mRNA, female CAR(+/+) mice: ~ 4 fold
GSTa1 mRNA
  Increase in hepatic GSTa1 mRNA, female CAR(−/−) mice: did not increase
  Increase in hepatic GSTa1 mRNA, male CAR(−/−) mice: did not increase
  Increase in hepatic GSTa1 mRNA, male and female CAR(+/+) mice: 8–10 fold
Cyp2b10 mRNA
  Induction of hepatic Cyp2b10 mRNA, CAR(−/−) mice: absent
Cyp2b10 mRNA; male and female
  Induction of hepatic Cyp2b10 mRNA, CAR(+/+) mice: ~ 4 fold
Cyp3a11 mRNA
  Induction of hepatic Cyp3a11 mRNA, CAR(−/−) mice: absent
Cyp3a11 mRNA; male and female
  Induction of hepatic Cyp3a11 mRNA, CAR(+/+) mice: ~ 4 fold

## COc1cc(OC)c2ccc(=O)oc2c1 [limettin, 5,7-dimethoxycoumarin]
P450 2B10 [8]
  P450 2B10 protein expression (western blot densitometry): did not have any apparent effect
P450 3A11 [9]
  P450 3A11 protein expression (western blot densitometry): did not have any apparent effect
P450 1A1/1A2 [10]
  P450 1A1/1A2 protein expression (western blot densitometry): did not have any apparent effect

## CC(=O)[C@H]1[C@H](C#N)C[C@H]2[C@@H]3CC=C4C[C@@H](O)CC[C@]4(C)[C@H]3CC[C@@]21C [PCN, reference compound]
PXR [11]
  Max (concentration to reach maximal effect), GAL-PXR: 3,000 nM
PXR [11]; luciferase normalized by β-gal
  ED50, GAL-PXR activation: 63 nM
PXR [12]
  Max (concentration to reach maximal effect), PXR-DR3: 100 nM
PXR [12]; 18–24 h
  ED50, PXR-DR3 activation: 20 nM
PXR LBD and SRC-1 RID
  Induced interaction of PXR LBD and SRC-1 RID compared to the control: similar

## CCC1(c2ccccc2)C(=O)NC(=O)NC1=O [PB, Phenobarbital, reference compound]
P450s 1A1/2; [13]
  P450 1 activity (ethoxyresorufin), liver microsomes: significant increase
P450s 2B9/10 [1]; [13]
  Increase in P450 2B activity (pentoxyresorufin), liver microsomes: significant increase
P450 3A11 [2]; po, 100 mg/kg
  Increase in P450 3A activity (testosterone), liver microsomes: 3–4 fold
P450
  P450 content, liver microsomes: increased
NQO; [14]
  Increase in NQO activity, liver cytosol: not significantly different from the control group
GSTμ; [14]
  Liver cytosolic GSTμ protein expression (western blot densitometry): greater effect
P450 1A1/1A2 [4]; po, 100 mg/kg
  P450 1A1/1A2 protein expression (western blot densitometry): increased
P450 2B10 [8]
  P450 2B10 protein expression (western blot densitometry): increased
P450 3A11 [9]
  P450 3A11 protein expression (western blot densitometry): increased
